XiGFP reactiv = X-chromosome reactivation activator | actives 0.055% (n = 360,000) | XiGFP mouse fibroblasts, % GFP-positive cells imaging, 3 d; cells co-treated with 5-aza-dC sensitizer; scaled so ellipticine positive control = 100% | AID 743238 | activation, % at 7.58 µM;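 active = mean normalized replicate activation at least 10% and every replicate at or above 10%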;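 note: 0% = median of on-plate neutral control wells and 100% = ellipticine 6 µM median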
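System: XiGFP fibroblasts, SV40-immortalized. Medium: DMEM plus 5-aza-dC sensitizer. Doses: single point. Timing: 3 d treatment, 15 min room-temperature fixation. Control set: ellipticine 6 µM.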
PGC1a acetyl inh = modulators of PGC1a acetylation | U2OS PGC1a acetylation, AlphaScreen anti-acetyl-lysine; with virally co-expressed GCN5 acetyltransferase | actives 0.17% (n = 350,000) | inhibition, % at 15.6 µM | AID 651687;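 active = every replicate shows inhibition of at least 40%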;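 note: 0% = neutral control wells and 100% = positive control wells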
GSIS activator = GLuc luminescence reporter in INS-1E cells, primary screen for activators of glucose-dependent secretion of insulin; INS-1E GLuc reporter insulin secretion, 2-3 h; activation, % at 16.6 µM; actives 0.61% (n = 370,000); AID 743287;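 active = lowest replicate activation of at least 40%, so every replicate reaches that level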;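 note: 0% = median of neutral control wells and 100% = median of IBMX positive control wells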
PAX8 reporter = inhibitors of PAX8 transcriptional activity in RMG-I cells | actives 1.2% (n = 360,000) | inhibition, % at 12.6 µM | AID 652154 | RMG-I TPO-luciferase reporter, SteadyGlo, 24 h;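 active = mean replicate inhibition at least 60% with every replicate also reaching 60%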;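 note: luciferase light reporting Pax8 driven TPO promoter activity; plate controls were median of neutral control wells for no effect and mitoxantrone controls for full effect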
MLL AF4-AF9 inh = MLL-AF4/AF9 protein interaction inhibition. AlphaScreen, biotin-AF4 peptide binding to FLAG-AF9. inhibition, % at 10 µM. actives 0.47% (n = 350,000). AID 651704. P42568;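 active = every replicate reaching a set inhibition limit, whatever the replicate mean, cut at about 25% in these data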;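 note: 0% = plate neutral control median and 100% = total signal loss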
Target sequence (P42568 whole entry, looked up): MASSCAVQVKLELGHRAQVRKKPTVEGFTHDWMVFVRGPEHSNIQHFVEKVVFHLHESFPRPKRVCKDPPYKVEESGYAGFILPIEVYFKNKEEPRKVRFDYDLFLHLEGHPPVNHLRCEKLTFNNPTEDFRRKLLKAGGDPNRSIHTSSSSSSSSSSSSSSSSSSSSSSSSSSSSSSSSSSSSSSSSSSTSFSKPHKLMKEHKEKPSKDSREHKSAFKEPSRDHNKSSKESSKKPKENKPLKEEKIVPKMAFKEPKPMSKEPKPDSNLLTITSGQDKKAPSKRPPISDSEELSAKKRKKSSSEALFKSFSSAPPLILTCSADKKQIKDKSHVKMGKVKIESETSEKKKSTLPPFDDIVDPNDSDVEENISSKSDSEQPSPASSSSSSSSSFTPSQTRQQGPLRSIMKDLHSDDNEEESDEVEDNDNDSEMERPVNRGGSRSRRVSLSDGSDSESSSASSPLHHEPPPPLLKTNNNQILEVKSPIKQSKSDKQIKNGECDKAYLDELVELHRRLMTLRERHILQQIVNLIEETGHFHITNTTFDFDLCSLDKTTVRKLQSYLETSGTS
EWS-Fli block = inhibitors of EWS/Fli oncoprotein transcriptional activity | inhibition, % at 12.6 µM | A673 NR0B1-luciferase reporter, viability-normalised | actives 0.67% (n = 350,000);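 active = mean inhibition of at least 50% after viability correction, with every replicate also passing that limit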;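 note: firefly luciferase signal divided by Alamar Blue viability fluorescence both relative to DMSO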
Numbers without * were called inactive; . = not tested or not shown; ! = not active in a repeat. In the library only some 2.1% were active in any assay of this set; here they are far more common.

SMILES	XiGFP reactiv	PGC1a acetyl inh	GSIS activator	PAX8 reporter	MLL AF4-AF9 inh	EWS-Fli block
C[C@H]1CN([C@@H](C)CO)C(=O)c2cc(N(C)C)ccc2O[C@H]1CN(C)Cc1ccc(-c2ccccc2)cc1	-1.1	-3.4	11.4	-14.2	33.4*	18.1
CC(C)CC#Cc1ccc([C@H]2[C@H]3CN(C(=O)NC(C)C)CC(=O)N3[C@H]2CO)cc1	0.0	.	-11.0	.	.	.
CC(=O)N1[C@@H]2CN(C(=O)NC(C)C)C[C@H]1C2c1ccccc1 (some centres undefined)	0.3	.	-10.7	.	.	.
CC(/C=C/C=C/c1ccccc1)=N/NC(=O)CNc1ccccc1C	0.1	8.4	135.6*	5.6	.	.
CCOc1c(Br)cc(CNc2ccc(N3CCN(C(C)=O)CC3)cc2)cc1OC	0.1	2.0	-1.1	11.2	26.8*	12.0
O=C(NCC[C@@H]1CC[C@H](NS(=O)(=O)c2ccc(F)cc2)[C@@H](CO)O1)c1ccccc1F	-0.1	-9.2	7.5	.	-2.9	2.1
COc1ccc2c3c([nH]c2c1)[C@H](CO)N(Cc1ccncc1)CC31CN(C(=O)c2cccnc2)C1	0.3	.	-9.4	.	.	.
O=C(C[C@@H]1C=C[C@@H](NS(=O)(=O)c2ccccc2)[C@@H](CO)O1)N1CCC(Cc2ccccc2)CC1	-0.5	2.5	-2.4	.	-12.3	7.6
C[C@@H]1CCCCO[C@H](CN(C)C(=O)Nc2ccc3c(c2)OCO3)[C@@H](C)CN([C@H](C)CO)C(=O)c2cc(NC(=O)C3CCCCC3)ccc2O1	0.1	-2.7	-5.2	.	1.0	-16.5
CN1CCCC(OC(=O)c2ccc(C#N)cc2)C1 (centres undefined)	0.2	6.0	57.4*	10.9	-0.1	3.8
CC(=O)CCSc1ncnc2sc(-c3ccccc3)cc12	-0.1	.	-14.4	-48.7	-1.7	-17.5
Oc1c(C(c2ccccc2)N2CCOCC2)ccc2ccccc12 (centres undefined)	0.2	14.4	-1.7	86.7*	0.7	0.2
Cc1cccc(/C=C/c2onc(C)c2S(=O)(=O)N2CCC(C(=O)NC(C)(C)C)CC2)c1	0.3	-11.6	15.1	6.3	7.8	4.0
NC(c1csc(NC(=O)Nc2ccc(OC(F)(F)F)cc2)n1)C1CCCCC1 (centres undefined)	0.0	4.0	-0.6	24.8	-4.5	54.9*
C[C@@H]1CN([C@@H](C)CO)C(=O)c2ccccc2-c2ccccc2CO[C@@H]1CN(C)Cc1ccc(Cl)c(Cl)c1	0.4	.	-34.0	71.0*	3.5	2.6
CCOC(=O)C1=C(COC(=O)/C=C/c2ccccc2F)NC(=O)NC1C (centres undefined)	0.0	-9.5	21.1	.	-3.1	1.7
O=C(OCCN1C(=O)c2cccc3c(N4CCOCC4)ccc(c23)C1=O)c1ccc(Cl)cc1	-0.1	.	2.9	61.4*	.	.
CCC(=O)N(C)C[C@H]1Oc2ncc(/C=C/c3ccccc3)cc2C(=O)N([C@@H](C)CO)C[C@H]1C	0.1	4.5	-6.8	.	1.2	-22.6
CO[C@@H]1CN(C)C(=O)c2ccc(NC(=O)C3CC3)cc2OC[C@@H](C)N(C(=O)c2ccccn2)C[C@H]1C	0.5	-1.7	6.7	-13.6	-2.4	5.4
C[C@@H]1CN([C@@H](C)CO)C(=O)Cc2cc(NC(=O)NC3CCCCC3)ccc2O[C@H]1CN(C)Cc1ccc(-c2ccccc2)cc1	-0.5	-7.7	-0.2	79.5*	1.8	16.6
COc1ccc(-c2ccccc2[C@@H]2[C@@H](C#N)N(C(=O)C3CC3)[C@H]2CO)cc1	0.1	0.8	4.1	-2.1	-1.3	7.8
COc1ccccc1CSc1nc2c(c(=O)n(C)c(=O)n2C)n1C	0.2	4.4	41.5*	-7.5	-0.1	-4.7
CCCCCc1cc(=O)oc2c(C(CCN3CCCCC3)c3ccc(OC)cc3)c(OC)cc(OC)c12 (centres undefined)	0.0	.	.	66.0*	19.1	8.4
COc1ccc(COc2cc(-c3cccc(OC)c3)nc3ccc(NC(=O)C(C)C)cc23)cc1	0.0	.	12.2	-65.8	-4.9	55.0*
CO[C@@H]1CN(C)C(=O)c2cc(NC(C)=O)ccc2OC[C@H](C)NC[C@H]1C	-0.1	4.3	1.1	-10.9	-0.9	6.7
SMILES	XiGFP reactiv	PGC1a acetyl inh	GSIS activator	PAX8 reporter	MLL AF4-AF9 inh	EWS-Fli block
COc1ccc([Si](C)(C)[C@H]2[C@H](CCO)O[C@@]3(C(=O)N4c5c(cc(OC)cc53)C(C)=CC4(C)C)[C@@H]2C)cc1	.	-11.1	.	102.2*	8.3	12.2
O=C(Nc1ccc(S(=O)(=O)N2CCOCC2)cc1)c1ccc(=O)[nH]c1	2.1	.	42.8*	-2.8	-3.2	-6.6
CCCN1C[C@H](C)[C@@H](OC)CN(C)C(=O)c2ccc(NC(=O)c3cccc(OC)c3)cc2OC[C@@H]1C	0.2	.	-24.7	.	.	.
O=C(COc1ccccc1)N(Cc1cccc(F)c1)C1CCS(=O)(=O)C1 (centres undefined)	0.1	.	51.4*	5.6	-5.7	-7.6
CCCn1nc(C(=O)NC2CC2)c2ccccc2c1=O	-0.2	.	52.0*	11.7	-0.2	-6.4
N#Cc1c(-c2ccc(Br)cc2)cc(-c2cccnc2)nc1N	0.0	.	-1.2	-21.7	.	6.0
CCOc1cccc(/C=C/C(=O)O)c1	-0.1	-1.8	16.1	1.3	47.3*	6.0
C[C@@H]1CN([C@H](C)CO)C(=O)c2cc(N(C)C)ccc2O[C@@H](C)CCCCO[C@@H]1CN(C)Cc1ccc(C(F)(F)F)cc1	-0.9	-6.5	-13.9	57.3	34.8*	8.9
CCOC(=O)c1cnc2c(cnn2C)c1Oc1ccc(OC)cc1	0.0	-19.9	61.9*	-18.5	0.3	3.2
C[C@H]1CN([C@@H](C)CO)C(=O)c2ccccc2-c2ccccc2CO[C@@H]1CN(C)C(=O)Oc1ccccc1	0.4	-1.4	7.1	.	-2.7	-2.8
CC(C)C#Cc1ccc2c(c1)O[C@@H](CN(C)C(=O)c1ccncc1)[C@@H](C)CN([C@@H](C)CO)S2(=O)=O	-0.6	-8.8	-2.8	-1.2	0.0	-1.8
C=CCOc1cccc(C(=O)N2CCC(CCC(=O)NC3CC3)CC2)c1	0.2	.	54.3*	-14.0	-8.4	10.1
Cn1cc(CN2CCN(c3ccc(Cl)cn3)CC2)c(-c2ccccc2F)n1	-0.1	2.8	-15.9	20.3	8.3	-1.1
CC(=O)N1CCc2c(sc(NC(=O)c3ccc([N+](=O)[O-])o3)c2C(N)=O)C1	0.6	.	.	86.6*	2.6	42.0
O=C(O)c1ccc(S(=O)(=O)NCc2ccc3c(c2)OCO3)cc1	0.3	3.6	43.1*	5.5	-2.7	-0.7
CCOC(=O)NC(=O)CSc1nnnn1-c1ccc(Cl)cc1	.	2.5	2.1	.	0.6	-1.9
COc1ccc(S(=O)(=O)N(C)C[C@H]2Oc3ccc(NC(=O)Nc4ccc(C(F)(F)F)cc4)cc3CC(=O)N([C@H](C)CO)C[C@@H]2C)cc1	-1.1	7.8	-7.2	79.1*	-0.4	-7.9
C[C@H](CO)N1C[C@H](C)[C@@H](CN(C)S(=O)(=O)c2cn(C)cn2)Oc2ccc(NC(=O)CCN3CCOCC3)cc2C1=O	0.0	-5.3	7.4	.	-1.1	-4.6
O=C(N[C@@H]1CC[C@H](CC(=O)N2CCCCC2)O[C@@H]1CO)c1ccccn1	0.3	7.4	15.3	-30.2	-0.5	0.3
CCc1nc2c(nnn2Cc2ccc(F)cc2)c(=O)[nH]1	.	6.2	60.1*	.	.	.
COC(=O)C1=C(C)N(Cc2ccccc2C(F)(F)F)C(=NCc2ccc(OC)cc2)NC1c1ccc(Cl)cc1 (centres undefined)	0.1	.	87.3*	-6.0	.	13.4

Source: PubChem
